pIC50: −log10 of the molar value.
Legend:
Plasmodium falciparum [1] = test: Antimalarial activity against chloroquine-sensitive asexual blood stage of Plasmodium falciparum 3D7 infected in RBC after 72 hrs by SYBR Green assay; format: functional, organism-based; details: 3D7, 72 h
Outline: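 Asexual blood-stage P. falciparum 3D7 (chloroquine-sensitive) parasites. 1536-well format, 11-point dose-response, duplicate tests. Torin 2 served as positive control and DMSO as negative control.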

Plasmodium falciparum [2] = test: Gametocytocidal activity against chloroquine-sensitive late gametocytic stage (III to V) of Plasmodium falciparum 3D7 after 72 hrs by Alamar Blue assay; format: functional, organism-based; details: 3D7, 72 h
Outline: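 Late-stage (III–V) P. falciparum 3D7 gametocytes. AlamarBlue redox indicator reads cytosolic metabolic activity as a measure of gametocyte viability. 1536-well format, 11-point dose-response, duplicates. Torin 2 positive control, DMSO negative control.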

HepG2 = test: Cytotoxicity against human HepG2 cells assessed as cell viability after 24 hrs; format: cell-based; details: HepG2, 24 h
Outline: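 HepG2 cell viability as general cytotoxicity. 1536-well, 11-point dose-response in duplicate, top concentration 46 μM. Torin 2 positive control, DMSO negative control.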

Plasmodium falciparum [3] = test: Selectivity ratio of IC50 for chloroquine-sensitive late gametocytic stage (III to V) of Plasmodium falciparum 3D7 to IC50 for chloroquine-sensitive asexual blood stage of Plasmodium falciparum 3D7; format: functional

Cn1c(=O)n(-c2cccc(C(F)(F)F)c2)c2c3cc(-c4cccnc4)ccc3ncc21
pIC50 (Plasmodium falciparum [1]): 7.02
pIC50 (Plasmodium falciparum [2]): 6.63
pIC50 (HepG2): 4.99

Cn1c(=O)n(-c2cccc(C(F)(F)F)c2)c2c3cc(-c4cnc(N)nc4)ccc3ncc21
pIC50 (Plasmodium falciparum [1]): 7.77
pIC50 (Plasmodium falciparum [2]): 7.28
pIC50 (HepG2): 5.88

Cn1c(=O)n(-c2cccc(C(F)(F)F)c2)c2c3cc(-c4ccc(Cl)cc4)ccc3ncc21
Ratio IC50 (Plasmodium falciparum [3]): 1
pIC50 (Plasmodium falciparum [1]): 5.76
pIC50 (Plasmodium falciparum [2]): 5.73
pIC50 (HepG2): < 4.35

N#Cc1cccc(-c2ccc3ncc4[nH]c(=O)n(-c5cccc(C(F)(F)F)c5)c4c3c2)c1
Ratio IC50 (Plasmodium falciparum [3]): 1
pIC50 (Plasmodium falciparum [1]): 6.06
pIC50 (Plasmodium falciparum [2]): 5.55
pIC50 (HepG2): < 4.35

Nc1ccc(-c2ccc3ncc4[nH]c(=O)n(C5CCCCC5)c4c3c2)cn1
pIC50 (Plasmodium falciparum [1]): 5.87
pIC50 (Plasmodium falciparum [2]): 5.54
pIC50 (HepG2): 5.19

CC(=O)Nc1ccc(-c2ccc3ncc4[nH]c(=O)n(-c5cccc(C(F)(F)F)c5)c4c3c2)cn1
pIC50 (Plasmodium falciparum [1]): 7.09
pIC50 (Plasmodium falciparum [2]): 6.73
pIC50 (HepG2): < 4.35

Cn1c(=O)n(-c2cccc(C(F)(F)F)c2)c2c3cc(-c4ccc(C#N)cc4)ccc3ncc21
Ratio IC50 (Plasmodium falciparum [3]): 1
pIC50 (Plasmodium falciparum [1]): 5.13
pIC50 (Plasmodium falciparum [2]): 4.96
pIC50 (HepG2): < 4.35

CCn1c(=O)n(-c2cccc(C(F)(F)F)c2)c2c3cc(-c4ccc(Cl)cc4)ccc3ncc21
Ratio IC50 (Plasmodium falciparum [3]): 1
pIC50 (Plasmodium falciparum [1]): 5.41
pIC50 (Plasmodium falciparum [2]): 4.98
pIC50 (HepG2): < 4.35

O=c1[nH]c2cnc3ccc(-c4ccc(O)cc4)cc3c2n1-c1cccc(C(F)(F)F)c1
Ratio IC50 (Plasmodium falciparum [3]): 1
pIC50 (Plasmodium falciparum [1]): 6.11
pIC50 (Plasmodium falciparum [2]): 5.83
pIC50 (HepG2): 5.39

N#Cc1ccc(-c2ccc3ncc4[nH]c(=O)n(-c5cccc(C(F)(F)F)c5)c4c3c2)cc1
Ratio IC50 (Plasmodium falciparum [3]): 1
pIC50 (Plasmodium falciparum [1]): 5.59
pIC50 (Plasmodium falciparum [2]): 5.20
pIC50 (HepG2): < 4.35

CS(=O)(=O)c1ccc(-c2ccc3ncc4[nH]c(=O)n(-c5cccc(C(F)(F)F)c5)c4c3c2)cc1
Ratio IC50 (Plasmodium falciparum [3]): 1
pIC50 (Plasmodium falciparum [1]): 5.94
pIC50 (Plasmodium falciparum [2]): 5.95
pIC50 (HepG2): < 4.35

Cn1c(=O)n(-c2cccc(C(F)(F)F)c2)c2c3cc(-c4ccncc4)ccc3ncc21
pIC50 (Plasmodium falciparum [1]): 7.03
pIC50 (Plasmodium falciparum [2]): 6.44
pIC50 (HepG2): 5.76

O=c1[nH]c2cnc3ccc(-c4ccc(O)nc4)cc3c2n1-c1cccc(C(F)(F)F)c1
pIC50 (Plasmodium falciparum [1]): 6.39
pIC50 (Plasmodium falciparum [2]): 5.33
pIC50 (HepG2): < 4.35

Cn1c(=O)n(-c2cccc(C(F)(F)F)c2)c2c3cc(-c4ccc(O)cc4)ccc3ncc21
Ratio IC50 (Plasmodium falciparum [3]): 1
pIC50 (Plasmodium falciparum [1]): 6.94
pIC50 (Plasmodium falciparum [2]): 6.64
pIC50 (HepG2): 5.63

O=c1[nH]c2cnc3ccc(-c4ccc(Cl)cc4)cc3c2n1-c1cccc(C(F)(F)F)c1
Ratio IC50 (Plasmodium falciparum [3]): 1
pIC50 (Plasmodium falciparum [1]): 5.77
pIC50 (Plasmodium falciparum [2]): 5.45
pIC50 (HepG2): < 4.35

Nc1ccc(-c2ccc3ncc4[nH]c(=O)n(-c5cccc(C(F)(F)F)c5)c4c3c2)cn1
pIC50 (Plasmodium falciparum [1]): 7.04
pIC50 (Plasmodium falciparum [2]): 7.01
pIC50 (HepG2): 5.51

Cn1c(=O)n(C2CC2)c2c3cc(-c4ccc(N)nc4)ccc3ncc21
pIC50 (Plasmodium falciparum [1]): 5.94
pIC50 (Plasmodium falciparum [2]): 6.06
pIC50 (HepG2): 4.94

O=c1[nH]c2cnc3ccc(-c4ccncc4)cc3c2n1-c1cccc(C(F)(F)F)c1
pIC50 (Plasmodium falciparum [1]): 6.50
pIC50 (Plasmodium falciparum [2]): 5.94
pIC50 (HepG2): 5.82

O=c1[nH]c2cnc3ccccc3c2n1-c1cccc(C(F)(F)F)c1
pIC50 (Plasmodium falciparum [1]): 5.30
pIC50 (Plasmodium falciparum [2]): 5.13
pIC50 (HepG2): < 4.35

Cn1c(=O)n(-c2ccc(C#N)cc2)c2c3cc(-c4ccc(N)nc4)ccc3ncc21
pIC50 (Plasmodium falciparum [1]): 7.01
pIC50 (Plasmodium falciparum [2]): 6.93
pIC50 (HepG2): < 4.35

Cc1ccc(-c2ccc3ncc4c(c3c2)n(-c2cccc(C(F)(F)F)c2)c(=O)n4C)cc1
Ratio IC50 (Plasmodium falciparum [3]): 1
pIC50 (Plasmodium falciparum [1]): 6.13
pIC50 (Plasmodium falciparum [2]): 6.28
pIC50 (HepG2): < 4.35

Cn1c(=O)n(-c2cccc(C(F)(F)F)c2)c2c3ccccc3ncc21
pIC50 (Plasmodium falciparum [1]): 4.77
pIC50 (Plasmodium falciparum [2]): 5.44
pIC50 (HepG2): < 4.35

O=c1[nH]c2cnc3ccc(-c4ccc5[nH]cnc5c4)cc3c2n1-c1cccc(C(F)(F)F)c1
pIC50 (Plasmodium falciparum [1]): 6.67
pIC50 (Plasmodium falciparum [2]): 6.46
pIC50 (HepG2): 5.49

Nc1ccc(-c2ccc3ncc4[nH]c(=O)n(-c5cccc(C(F)(F)F)c5)c4c3c2)cc1
Ratio IC50 (Plasmodium falciparum [3]): 11.6
pIC50 (Plasmodium falciparum [1]): 6.55
pIC50 (Plasmodium falciparum [2]): 5.49
pIC50 (HepG2): 5.14

Cn1c(=O)n(-c2cccc(C(F)(F)F)c2)c2c3cc(-c4ccc(S(N)(=O)=O)cc4)ccc3ncc21
Ratio IC50 (Plasmodium falciparum [3]): 1
pIC50 (Plasmodium falciparum [1]): 6.34
pIC50 (Plasmodium falciparum [2]): 6.09
pIC50 (HepG2): < 4.35

O=c1[nH]c2cnc3ccc(-c4ccccc4)cc3c2n1-c1cccc(C(F)(F)F)c1
Ratio IC50 (Plasmodium falciparum [3]): 4.6
pIC50 (Plasmodium falciparum [1]): 5.39
pIC50 (Plasmodium falciparum [2]): 4.74
pIC50 (HepG2): < 4.35

Cc1ccc(-c2ccc3ncc4c(c3c2)n(-c2cccc(C(F)(F)F)c2)c(=O)n4C)cn1
pIC50 (Plasmodium falciparum [1]): 7.68
pIC50 (Plasmodium falciparum [2]): 7.09
pIC50 (HepG2): 4.84
